The values that follow come from ChEMBL document CHEMBL1130800, “Complexation of okadaic acid: a preliminary study” (1998).

Format in all cases: functional
The species named for assay [1] is Rattus norvegicus. Description: Decrease in tone in estrogen-primed rat uterus at 20 uM in Ca+2-free solution. In a few lines:
(§1)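 Uterine strips from estradiol benzoate-primed (100 μg Kg⁻¹ ip, 24 h) virgin female Wistar rats, 200-250 g, in Sund's PSS (Ca²⁺-free, Na⁺/Ca²⁺-free, or K⁺/Ca²⁺-free with KCl omitted), 32°C, 95% O₂/5% CO₂, 0.5 g resting force. One 20 μM application per strip. Isometric tension decline measured at 120 min, as % of the agent's maximal tension increase. Mean ± s.e.m.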

The species named for assay [2] is Rattus norvegicus. Description: Decrease in tone in estrogen-primed rat uterus at 20 uM in [Ca2+] free K+free solution. In a few lines: as §1
The species named for assay [3] is Rattus norvegicus. Put plainly: Decrease in tone in estrogen-primed rat uterus at 20 uM in [Ca2+] free Na+free solution. In outline:
as §1

The species entered for assay [4] is Rattus norvegicus. Put plainly: Duration of plateau(min) in estrogen-primed rat uterus at 20 uM in Ca+2-free solution. In a few lines: (§2)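 Estrus-confirmed, oestrogen-primed rat uterine longitudinal strips in Ca²⁺-free, Na⁺/Ca²⁺-free or K⁺/Ca²⁺-free Sund's PSS at 32°C, gassed 95% O₂/5% CO₂. Strips equilibrated 45 min, then given repeated ACh 1 mM until responses were reproducible. A single 20 μM dose per strip. Contraction plateau duration (min) taken from isometric recordings. Mean ± s.e.m.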

The species named for assay [5] is Rattus norvegicus. Description: Duration of plateau(min) in estrogen-primed rat uterus at 20 uM in [Ca2+] free K+free solution. In outline:
as §2

Assay [6] is filed under the species Rattus norvegicus. Description: Duration of plateau(min) in estrogen-primed rat uterus at 20 uM in [Ca2+] free Na+free solution. In a few lines: as §2
For assay [7], the species on record is Rattus norvegicus. Description: Emax value in estrogen-primed rat uterus at 20 uM in [Ca2+] free Na+free solution. In outline:
(§3)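 Strips from oestrogen-primed Wistar rat uterus, 0.5 g resting force, in Sund's PSS variants (Ca²⁺-free; Na⁺- and Ca²⁺-free; K⁺- and Ca²⁺-free) at 32°C. A single 20 μM addition per strip. Maximal isometric contraction expressed as % of the maximal tension evoked by ACh 1 mM in the same strip. Mean ± s.e.m.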

The species named for assay [8] is Rattus norvegicus. Put plainly: Emax value in estrogen-primed rat uterus at 20 uM in Ca+2-free solution. In a few lines: as §3
The species named for assay [9] is Rattus norvegicus. Description: Emax value in estrogen-primed rat uterus at 20 uM in Ca+2-free K+free solution. In a few lines:
as §3

The species named for assay [10] is Rattus norvegicus. Description: Time to peak tension(min) in estrogen-primed rat uterus at 20 uM in Ca+2-free solution. In a few lines: (§4)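 Isometric recording at 32°C of uterine strips from estrogen-primed (100 μg Kg⁻¹ ip estradiol benzoate, 24 h prior) female Wistar rats, in Ca²⁺-free, Na⁺/Ca²⁺-free or K⁺/Ca²⁺-free Sund's PSS. Each strip received one 20 μM application. Time to peak tension (min) measured from the onset of the tension increase. Mean ± s.e.m.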

The species named for assay [11] is Rattus norvegicus. Description: Time to peak tension(min) in estrogen-primed rat uterus at 20 uM in [Ca2+] free K+free solution. In outline:
as §4

Assay [12] is filed under the species Rattus norvegicus. Put plainly: Time to peak tension(min) in estrogen-primed rat uterus at 20 uM in [Ca2+] free Na+free solution. In a few lines:
as §4

Turning to `C=C1[C@@H](O)[C@@H]2O[C@@]3(CCC2O[C@@H]1[C@@H](O)C[C@H](C)C1O[C@@]2(CCCCO2)CC[C@H]1C)CC[C@H](/C=C/[C@@H](C)[C@@H]1CC(C)=C[C@@]2(O[C@H](C[C@@](C)(O)C(=O)O)CC[C@H]2O)O1)O3` (some centres undefined), the results for the Decrease in tone in the assay filed under Rattus norvegicus [1], in the assay filed under Rattus norvegicus [2] and in the assay listed under Rattus norvegicus [3] were 92.8, 98 and 93.3, respectively. In addition, the Duration of plateau in the assay listed under Rattus norvegicus [4] is 3.7 min; in the assay listed under Rattus norvegicus [5], 2.9 min; in the assay filed under Rattus norvegicus [6], 4.2 min. Further, the Emax in the assay listed under Rattus norvegicus [7] came to 186.5; in the assay filed under Rattus norvegicus [8] it was 101.7; in the assay filed under Rattus norvegicus [9], 135.2. The “Time to peak tension” value in the assay filed under Rattus norvegicus [10] worked out at 23 min; in the assay listed under Rattus norvegicus [11] it was 20.7 min; in the assay filed under Rattus norvegicus [12] it was 30.3 min.
Take `C=C1[C@@H](O)[C@@H]2O[C@]3(CC[C@H](/C=C/[C@@H](C)[C@@H]4CC(C)=C[C@@]5(O[C@H](C[C@@](C)(O)C(=O)O)CC[C@H]5O)O4)O3)CC[C@H]2O[C@@H]1[C@@H](O)C[C@H](C)[C@H]1O[C@@]2(CCCCO2)CC[C@H]1C` [OKADAIC ACID]: the figures for the Decrease in tone in the assay listed under Rattus norvegicus [1], in the assay filed under Rattus norvegicus [2] and in the assay filed under Rattus norvegicus [3] were 85.7, 58.1 and 94.8, respectively. The Duration of plateau in the assay filed under Rattus norvegicus [4] is 2.1 min; in the assay filed under Rattus norvegicus [5], 12.8 min; in the assay filed under Rattus norvegicus [6], 3.8 min. Further, the Emax in the assay filed under Rattus norvegicus [7] worked out at 150.8; in the assay filed under Rattus norvegicus [8], 107.9; in the assay filed under Rattus norvegicus [9], 6.2. Besides, the “Time to peak tension” value in the assay listed under Rattus norvegicus [10] came to 27.2 min; in the assay listed under Rattus norvegicus [11], 28.5 min; in the assay filed under Rattus norvegicus [12], 25.1 min.
